PG9 binder – PG9 antibody binding by small molecule; TR-FRET gp120-PG9 antibody binding; inhibition, % at 6.7 µM; hit rate 0.43% among 360,000; in the data active means inhibition above about 8.5%
NR1D1 modulator – modulates human Rev-erb alpha binding to DNA | P20393 | Rev-erbα–FITC-DNA binding, fluorescence polarization, 90 min | activity, % at 10 µM | hit rate 0.79% among 370,000 | AID 1259318;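 active means activity above about 14%, limit read from the data; passing the limit was not always enough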
Target sequence (P20393 whole entry, looked up): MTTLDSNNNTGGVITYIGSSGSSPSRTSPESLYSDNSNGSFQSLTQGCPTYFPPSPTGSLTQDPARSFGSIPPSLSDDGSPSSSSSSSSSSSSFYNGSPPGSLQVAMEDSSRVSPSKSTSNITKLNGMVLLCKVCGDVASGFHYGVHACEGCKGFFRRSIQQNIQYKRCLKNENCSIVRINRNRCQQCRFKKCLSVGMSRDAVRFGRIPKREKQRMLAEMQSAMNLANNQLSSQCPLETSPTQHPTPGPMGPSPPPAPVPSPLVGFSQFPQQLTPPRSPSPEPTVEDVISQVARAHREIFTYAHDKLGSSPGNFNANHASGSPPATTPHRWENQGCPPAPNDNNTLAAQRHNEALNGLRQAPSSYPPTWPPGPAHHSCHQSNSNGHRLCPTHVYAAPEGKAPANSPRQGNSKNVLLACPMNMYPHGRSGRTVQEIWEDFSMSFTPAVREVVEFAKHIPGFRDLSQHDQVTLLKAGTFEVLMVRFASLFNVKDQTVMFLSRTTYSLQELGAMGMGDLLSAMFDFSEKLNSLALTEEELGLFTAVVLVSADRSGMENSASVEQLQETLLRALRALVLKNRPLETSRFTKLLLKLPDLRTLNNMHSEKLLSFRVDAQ
T cruzi inh – blocks replication of Trypanosoma cruzi; T. cruzi beta-gal in NIH3T3, luminescence, 90 h; inhibition, % (no concentration beside the values); hit rate 1.4% among 300,000;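 active means mean inhibition across valid replicates above about 55%, limit read from the data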;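 further: signal also drops with host cell toxicity which is not excluded here; higher percent means less beta-gal luminescence so fewer parasites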
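Assay system: NIH/3T3 host cells with β-galactosidase reporter T. cruzi; input: 5,000 host fibroblasts per well; compound: single 50 nL compound addition per well in DMSO; timing: ≥90 h infection period, 3 h prior cell attachment; measured by: GalScreen β-gal luminescence, detergent lysis, 60 min; evaluation: percent inhibition of parasite-derived β-gal signal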
H9c2 TAG inh – triacylglycerol accumulation inhibition; H9c2 cells, Nile Red lipid (TAG) fluorescence; cells loaded with 200 µM oleic acid; inhibition, % at 12.5 µM; hit rate 0.66% among 230,000;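 active means pattern-corrected inhibition of lipid staining of at least 50% with the nuclear-stain viability signal not falling by more than 50%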
beta cell repl – MIN6 beta-cell proliferation induction | hit rate 0.29% among 330,000 | MIN6 cells proliferation, ATPlite luminescence, 48 h; cells starved in 0.2% serum; 100% = growth in 10% serum | proliferation, % at 10 µM;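 active means compounds whose signal lies at least 3.5 SD above the mean of all wells on their plate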
hiPSC survival – hiPSC single-cell survival enhancement; ATPlite luminescence; 100% = ROCK inhibitor wells, 0% = DMSO; survival enhancement, % at 20 µM; hit rate 0.044% among 360,000; in the data active means survival enhancement above about 18%;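 further: cells exposed to compounds for 16 hours before the ATP read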
Rev-erbA confirm – confirmation of modulators of human Rev-erb alpha DNA binding. AID 1259319. activation, % at 25 µM. Rev-erb alpha FITC-DNA binding, fluorescence polarization, 90 min. shares compounds with NR1D1 modulator. hit rate 61% among 3,000;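 active means activation at or above a set limit, or at least 3 SD above the negative control mean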
RORg DNA counter – RORgamma DNA-binding activity, dose-response counter-screen | IC50, µM | AID 1259320 | hit rate 8% among 910 | purified RORgamma protein-FITC-DNA binding, fluorescence polarization | shares compounds with NR1D1 modulator;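 active means Compounds whose fitted half-maximal concentration for disrupting protein-DNA binding is below 10 micromolar; the record names Rev-erb in its text, so the target is in doubt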
Of the large screens only hits and unclear results are named; the others gave an inactive call (follow-up assays come after a bar, where shown). This is a sample that favours compounds with a hit; in the whole collection about 2.9% have one here.

O=C(CSc1ncnc2c1oc1ccccc12)Nc1ccc2c(c1)OCCO2	NR1D1 modulator 676.1 (no result: H9c2 TAG inh) | Rev-erbA confirm 568.7 | RORg DNA counter inactive
N#Cc1c(N)nc2c(c1-c1ccc(Br)s1)CCCC2	none (no result: H9c2 TAG inh)
COc1ccc2cc(CCN3C(=O)c4ccccc4C3=O)c(=O)[nH]c2c1	NR1D1 modulator 28 | Rev-erbA confirm 20
COc1ccc(C(=O)OCc2cc3cccc(C)c3[nH]c2=O)cc1	NR1D1 modulator 58.6 (no result: H9c2 TAG inh) | Rev-erbA confirm 26.5
Cc1cccc2cc(C#N)c(NCCNC(=O)NC3CCCCC3)nc12	NR1D1 modulator 62 | Rev-erbA confirm 31 | RORg DNA counter inactive
CC(=O)NC(c1ccco1)c1cc(Cl)c2cccnc2c1O (stereo unspecified)	none (no result: T cruzi inh, beta cell repl)
O=C(Cc1ccc(Cl)cc1)Nc1ccc(CN2CCCCC2)cc1	none
CC(=O)Nc1ccc(-c2nnc(SCC(=O)Nc3ccc4c(c3)oc3ccccc34)n2C)cc1	none
Cc1ccc(NC(=O)c2cnc3ccccc3n2)cc1C	none
COc1ccc(S(=O)(=O)N2CCc3ccccc32)cc1C(=O)Nc1ccc(NC(C)=O)cc1	NR1D1 modulator 58 (no result: T cruzi inh) | Rev-erbA confirm 41 | RORg DNA counter inactive
COC(=O)CSc1nnc(-c2c[nH]c3ccccc23)o1	none
CC(C)OC(=O)CSc1nnc(Cc2ccccc2)n1Cc1ccco1	none (no result: H9c2 TAG inh)
COc1ccccc1Cc1c(-c2ccc(F)cc2)nc2c3ccccc3ccn12	none (no result: T cruzi inh, H9c2 TAG inh, beta cell repl, hiPSC survival)
COc1ccccc1C(=O)Nc1ccc(C)cc1C(=O)c1ccccc1	none (no result: H9c2 TAG inh)
CCOCC(=O)Nc1c(C(=O)Nc2ccccc2OC)oc2ccccc12	NR1D1 modulator 46.9 (no result: H9c2 TAG inh) | Rev-erbA confirm 38.5
CNC(=O)CSc1nc(-c2ccccc2)c(-c2ccccc2)o1	NR1D1 modulator 14.0 | Rev-erbA confirm inactive
CC(=O)N1CCc2c(sc(NC(=O)C3CC3)c2-c2nc3ccccc3s2)C1	NR1D1 modulator 169.8 | Rev-erbA confirm inactive
Cc1c2ccncc2cc2c1[nH]c1ccccc12	none (no result: T cruzi inh, beta cell repl)
CC(C)[C@H](NC(=O)[C@@H]1Cc2ccccc2CN1)C(=O)Nc1ccc2c(c1)OCO2	none (no result: H9c2 TAG inh)
CC(=O)c1sc(NC(=O)COc2ccc(Cl)cc2C)nc1C	NR1D1 modulator 84 | Rev-erbA confirm 25
O=C(c1ccc(Br)o1)N1N=C(c2ccc(Cl)cc2)CC1c1ccco1 (stereo unspecified)	NR1D1 modulator 24 (no result: H9c2 TAG inh) | Rev-erbA confirm inactive
S=c1nc(-c2ccccc2)n(CCCn2ccnc2)c2c1CCCC2	none
Cc1nnc(NC(=O)c2sc3ccccc3c2Cl)s1	none
COc1ccc(-c2ccc(-c3noc(-c4ccccc4C)n3)c(OC)n2)cc1	NR1D1 modulator 40 (no result: H9c2 TAG inh) | Rev-erbA confirm inactive
CCCCCCNC(=O)C(C#N)c1nc2ccccc2nc1N1CCOCC1 (stereo unspecified)	NR1D1 modulator 40 (no result: H9c2 TAG inh) | Rev-erbA confirm 34 | RORg DNA counter inactive
COC(=O)c1cc(NC(=O)c2ccccc2)c(=O)oc1/C=C/Nc1ccc(Oc2ccccc2)cc1	NR1D1 modulator 33 | Rev-erbA confirm inactive
CC(=O)c1cc2c(cc1NC(=O)c1ccc(C)cc1)OCCO2	NR1D1 modulator 27.6 (no result: H9c2 TAG inh) | Rev-erbA confirm inactive
Cc1ccccc1NC(=O)CSc1n[nH]c(-c2ccccn2)n1	none
CCOCCCNc1nc2c(C)cccn2c(=O)c1/C=C1\SC(=S)N(CC(C)C)C1=O	none
O=C(CN1CCN(c2ccccc2)CC1)Nc1ccccc1Sc1ccccc1	none
CN(C)/C=N/c1c(C#N)cnn1-c1ccccc1	none (no result: H9c2 TAG inh)
COc1ccccc1-c1ccc2c(c1)C(C)(Cc1ccc(Cl)c(Cl)c1)C(=O)N2 (stereo unspecified)	none (no result: T cruzi inh, beta cell repl)
N#CCCn1nc(-c2ccc(Cl)cc2)cc1Nc1ccccc1NC(=O)C(F)(F)F	none (no result: H9c2 TAG inh)
Cc1cccc(/C(N)=N/OC(=O)c2ccco2)c1	none (no result: H9c2 TAG inh)
C[C@@H]1Cn2cnc(C(=O)Nc3cccc(Cl)c3)c2C(=O)N1	none (no result: T cruzi inh, beta cell repl)
COc1ccc(C2CC2/C(=N/O)c2ccccc2)cc1 (stereo unspecified)	none
CSc1nc(N)c(C(=O)NC2CCCCC2)s1	NR1D1 modulator 23 (no result: H9c2 TAG inh) | Rev-erbA confirm inactive
NS(=O)(=O)c1ccc(CCNc2nc3c(-c4cccc(F)c4)nnn3c3ccccc23)cc1	NR1D1 modulator 82 (no result: H9c2 TAG inh) | Rev-erbA confirm 83 | RORg DNA counter inactive
Cc1cc(C)c2c(n1)nn1c(N3CCN(c4ccccc4C)CC3)cc(C)nc21	NR1D1 modulator 70.6 (no result: T cruzi inh) | Rev-erbA confirm 26.0
COC(=O)c1cc2sccc2n1CC(=O)Nc1cc(OC)cc(OC)c1	none (no result: H9c2 TAG inh)
COc1ccccc1N1C(=O)c2cccc3c(N(C)CCO)ccc(c23)C1=O	NR1D1 modulator 30 | Rev-erbA confirm 37 | RORg DNA counter inactive
O=C(Nc1cccc(Br)c1)c1cc(S(=O)(=O)N2CCOCC2)cs1	NR1D1 modulator 30 (no result: H9c2 TAG inh) | Rev-erbA confirm inactive
O=C(C(=O)N1CCCCCC1)c1c[nH]c2ccccc12	none
CCOc1ccccc1NC(=O)c1cnc2n(c1=O)CCS2	NR1D1 modulator 46 | Rev-erbA confirm 38 | RORg DNA counter inactive
O=C(CN(C(=O)CNC(=O)c1ccco1)c1cccc(F)c1)NC1CCCCC1	none (no result: H9c2 TAG inh)
COC(=O)[C@]1(C)CCC[C@@]2(C)C3CC[C@@]4(C)C[C@]3(CCC21)CC4=NO (stereo partly specified)	NR1D1 modulator 17 (no result: T cruzi inh) | Rev-erbA confirm inactive
Cc1ccc(C)c(N2C(=O)CC(N3CCN(Cc4ccc5c(c4)OCO5)CC3)C2=O)c1 (stereo unspecified)	none (no result: H9c2 TAG inh)
C=CCNC(=O)c1ccc(-c2nc(-c3ccc(Cl)cc3Cl)cs2)cc1	NR1D1 modulator 31.4 (no result: H9c2 TAG inh) | Rev-erbA confirm 44.3 | RORg DNA counter inactive
CCOCCCNc1nc2c(C)cccn2c(=O)c1/C=C1\SC(=S)N(C(C)CC)C1=O (stereo unspecified)	NR1D1 modulator 23 | Rev-erbA confirm inactive
CN(C)/C=N/c1ncc(C(=O)c2ccc(-c3ccccc3)cc2)s1	NR1D1 modulator 17 | Rev-erbA confirm inactive
CCOc1nc(-c2ccc(OC)cc2)ccc1-c1noc(C)n1	none (no result: H9c2 TAG inh)
Cc1ccc(C2NC(=O)Cc3ccccc32)cc1 (stereo unspecified)	none
O=C1c2ccccc2C(=O)N1CCC#Cc1ccc2cc(CCCO)oc(=O)c2c1	NR1D1 modulator 16 (no result: T cruzi inh) | Rev-erbA confirm inactive
